Laboratory results from ChEMBL document CHEMBL4513216, “Probing the Open Global Health Chemical Diversity Library for Multistage-Active Starting Points for Next-Generation Antimalarials” (ACS Infect Dis, 2020).

test: Toxicity liver stage against HepG2, at 10uM; type: cell-based; design: test concentration 10 uM, cell line HepG2-A16-CD81EGFP; conditions: human, HepG2-A16-CD81EGFP cells; read-out: INHIBITION
How it was run: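 Uninfected HepG2-A16-CD81EGFP cells, 3 × 10^3 per well, 1536-well, plated on prespotted compound at 10 μM final, parasite-free screening media added to match infected plates; puromycin 10 μM positive, DMSO 0.5% negative; run in parallel with 48 h PbLuc assay at 37 °C, 5% CO2; viability by CellTiter-Glo luminescence, normalized to controls.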

| Structure (SMILES) | cytotoxicity at 10 µM |
| --- | --- |
| Cc1ccc2nc(CSCC(=O)Nc3nnc(C(C)C)s3)cc(=O)n2c1 | -4.44% |
| O=C(Nc1nc(-c2ccccc2)ns1)N1CCC(F)CC1 | -137% |
| Cc1cncc(C2CCN(Cc3ccncc3)CC2)n1 | -3.08% |
| O=S1(=O)COCCN1Cc1cccc(Cl)c1 | -11.4% |
| CC1N(CC2CC2)C(=O)COC12CCN(C(=O)c1cccs1)CC2 (stereo unspecified) | -3.64% |
| Cc1nn(-c2ccccc2Cl)c(C)c1CCC(=O)NCCS(C)(=O)=O | 2.78% |
| Cc1nocc1C(=O)N1CCOC2(COCCN(C(C)C)C2)C1 (stereo unspecified) | 10% |
| Cc1nsc(N2CCCN(c3ccc(C#N)cn3)CC2)n1 | -1.32% |
| CCCS(=O)(=O)NC(=O)c1ccc(-n2nc(C)cc2C)cc1 | 1.36% |
| CCOCCOc1ccc(S(=O)(=O)N2CCc3c(nc[nH]c3=O)C2)cc1 | -5.85% |
| Cc1c(NCCCOc2cccc(C#N)c2)cccc1C(N)=O | -0.572% |
| CC(CNC(=O)c1cccnc1O)Cn1cccn1 (stereo unspecified) | 0.144% |
| O=S(=O)(c1cccs1)N1CCCCC1c1ccn[nH]1 (stereo unspecified) | -3% |
| NC(=O)C1CCCN1Cc1nccn1CC(F)(F)F (stereo unspecified) | 12.2% |
| CSc1ccc(NC(=O)Nc2ccc3c(c2)N(S(C)(=O)=O)CC3)cc1 | 48.5% |
| COc1cc(CNCC2CNc3ccnn3C2)ccn1 (stereo unspecified) | -0.65% |
| Cc1ccc(S(=O)(=O)N2C[C@H]3C[C@H](NC(=O)c4ccn(C)n4)[C@H]3C2)cc1 | -1.11% |
| Cc1nn(Cc2ccc(C(=O)NC3CCS(=O)(=O)C3)cc2)c(C)c1Br (stereo unspecified) | -3.71% |
| CC(C(=O)NCc1ccc(N2CCCCCC2)nc1)S(C)(=O)=O (stereo unspecified) | -11.9% |
| CCCNC(=O)CN1CCN(Cc2csc(C(C)(C)C)n2)CC1 | -7.88% |
| CCn1ncc(S(=O)(=O)N[C@@H]2CCC[C@@H](n3ccnc3)[C@@H]2O)c1C | 1.18% |
| CCc1nc(CNC2CCN(c3ccc(OC)cc3)CC2)cs1 | -12.8% |
| Cc1nc(C)c(Cn2ccnc2-c2cc(CN(C)C)cs2)s1 | 1.99% |

| Structure (SMILES) | cytotoxicity at 10 µM |
| --- | --- |
| COCc1nnc(C(=O)N2CCCC(O)C2)o1 (stereo unspecified) | 1.31% |
| Cn1nc2c(cc1=O)CN(Cc1nc3ccccc3c(=O)[nH]1)CC2 | -7.64% |
| COc1cc(CNC(C)Cn2ccnc2)cc2c1OCO2 (stereo unspecified) | 2.67% |
| COc1cccc(CNC[C@H]2COCc3nc4cccnc4n32)n1 | -1.57% |
| CCCc1[nH]n(C)c(=N)c1-c1ccc2c(c1)OCO2 | -51.5% |
| CC(C)CC(=O)N1CCN(C(=O)N(C)C)CC2(CC(=O)N(C)C2)C1 (stereo unspecified) | -20.3% |
| N#Cc1cccc(S(=O)(=O)NC(=O)COc2ccc3c(c2)CCC3)c1 | 1.33% |
| CCOCc1nn(C)c2c1CN(CCO)CC2 | -103% |
| O[C@@H]1C[C@H]2CN(CC3CCCCC3)[C@H](Cc3ccccc3)CN2C1 | 0.13% |
| Cn1cc(C[C@H]2[C@H](O)CCN2Cc2ccc(F)cc2)cn1 | -75.9% |
| Cc1cnn(CC2CCN(CC(O)Cn3cccn3)CC2)c1 (stereo unspecified) | -1.66% |
| Cn1ccc2ccc(C(=O)NC3CCOC(C)(C)C3)cc21 (stereo unspecified) | 3.13% |
| Cc1ccc2c(c1)c(CNC(=O)C1CCN(C(=O)C3CC3)CC1)nn2C | -0.687% |
| COc1ccc(CN2C[C@H]3CN(Cc4ccncc4)C(=O)[C@H]3C2)cc1 | 4.35% |
| CC(C)COCC1CN(Cc2ccsc2)Cc2ncn(C)c21 (stereo unspecified) | 6.61% |
| CNC(=O)NC(=O)CNC(CC(F)(F)F)c1ccc(F)cc1 (stereo unspecified) | 7.69% |
| CC(C)c1ccc(CC2(C)Cc3cc(CC(=O)O)ccc3O2)cc1 (stereo unspecified) | 6.65% |
| Cc1c(C(=O)N(C)c2ccccc2)cccc1N(C)S(C)(=O)=O | 6.36% |
| CN1CCN(CCOc2ccc(NC(=O)c3ccoc3)cc2)CC1 | -2.09% |
| CCCn1nc(C(=O)N(C)Cc2nnc3n2CCC3)ccc1=O | 1.77% |
| COc1cccc(OCC2CCCN(C(=O)c3ncoc3C3CC3)C2)c1 (stereo unspecified) | 3.79% |
| Cc1ccc(S(=O)(=O)NC2=NCN(CCc3cccs3)CN2)cc1 | 4.77% |
| CC(O)CNCc1ccccc1C(F)(F)F (stereo unspecified) | -3.3% |

| Structure (SMILES) | cytotoxicity at 10 µM |
| --- | --- |
| O=C(NCC1CCC(c2nnc(-c3cccnc3)o2)CC1)C1CC1 (stereo unspecified) | 3.15% |
| CCCN(CCS(C)(=O)=O)C1CCc2ccccc2C1 (stereo unspecified) | -5.08% |
| CCN1C[C@H]2CCN(C(=O)Cc3cccc(OC)c3)CC[C@H]2S1(=O)=O | 9.86% |
| COCCN(C)CC(=O)N1C[C@@H]2CC[C@H]1CN(C(=O)c1ccncc1)C2 | -0.908% |
| NC(=O)N1CC2(CCNCC2)c2cc(Cl)ccc21 | 1.79% |
| Cc1nc(N2CCCC2)nc2c1CCN(Cc1ccoc1)CC2 | -134% |
| COCCCNC(=O)Nc1cc(-c2ccccc2C)nn1CCO | -0.267% |
| CN(C)C(=O)C1SCCc2ccccc21 (stereo unspecified) | 1.81% |
| CC(=O)Nc1nc(C2CCN(C(=O)c3cccnc3)CC2)cs1 | -2.47% |
| Cc1cc(CN2CCc3nn(C)c(=O)cc3C2)no1 | -9.01% |
| Cc1cc(C)cc(OCCN2CCn3c(C)nnc3C2)c1 | -9.08% |
| O=C(O)c1ccccc1CN1CCC2(Cc3ccccc3CNC2=O)C1 (stereo unspecified) | 8.21% |
| CN(C)CCCN(CCC#N)C(=O)Nc1ccc2[nH]ccc2c1 | -52.4% |
| Cc1c(Br)c(C(=O)NC(C)c2ccccc2)nn1C (stereo unspecified) | -4.34% |
| COc1ccc(CNC(=O)NCc2nc(C)c(C)s2)cn1 | 8.73% |
| CN(C)CCO[C@H]1CN(C(=O)c2ccc3c(c2)OCO3)[C@@H]2COC[C@H]12 | -151% |
| CCc1ccc(CNC(=O)CCc2nnc(-c3ccc(C)s3)o2)nc1 | -3.65% |
| CN(Cc1noc(C2CC2)n1)C1CCN(Cc2ncc[nH]2)C1 (stereo unspecified) | -1.87% |
| CN(C)Cc1cnc2n1CCN(C(=O)NC1CCCC1)CC2 | -3.77% |
| O=C(Nc1ccccc1)C1=NOC2(CCCNC2)C1 (stereo unspecified) | 1.02% |
| COc1ccc(OCCCNC(=O)NCc2csc(C)n2)cc1 | -7.54% |
| COCCN1CCCC1c1cccc2c1OCCO2 (stereo unspecified) | -9.54% |
| CCC1c2ccsc2CCN1C(=O)NCc1ccnc(N(C)C)c1 (stereo unspecified) | -11.9% |

| Structure (SMILES) | cytotoxicity at 10 µM |
| --- | --- |
| Cc1cc(C(F)(F)F)cc(=O)n1Cc1nc(C(C)C)no1 | 0.9% |
| Cn1ncc2c(N3CCCC(C)(O)C3)nc(C(C)(C)C)nc21 (stereo unspecified) | -43.6% |
| CCc1ccc(C2CCCN2C(=O)Cc2ccc(NC(C)=O)cc2)o1 (stereo unspecified) | -0.557% |
| Cc1ccc(CN2CC(C(=O)Nc3ccccc3)C3(CCOCC3)C2)o1 (stereo unspecified) | 0.927% |
| COCC(=O)NCc1cc(=O)n2c(n1)CN(Cc1ccccc1)CCC2 | -103% |
| CC(C)[C@@H]1CN(C(=O)NCc2ccco2)C[C@H]1NS(=O)(=O)N(C)C | 6.14% |
| CN1CC2(CCCN(c3cc(N4CCCCC4)ncn3)C2)OC1=O (stereo unspecified) | -39.7% |
| N[C@@H]1CCN(Cc2cccc(N3CCOCC3)c2)C[C@H]1O | 11.8% |
| Cc1nn(C)cc1CNCc1ccc(N(C)C)cc1 | -11.9% |
| O=C(NCc1cccnc1)NC1CCCN(c2ncccn2)C1 (stereo unspecified) | -2.5% |
| Cc1nc2ccccn2c1CC(=O)N[C@@H]1CCC[C@@H](N2CCCC2)[C@@H]1O | -5.13% |
| Cc1ccc(S(=O)(=O)N(CCO)C2CC2)cc1N(C)C | -8.91% |
| CCc1nc(CNCC2CCCN2c2cccnn2)cs1 (stereo unspecified) | -7.69% |
| COCCC1(CO)CCCN(Cc2cc(C(F)(F)F)ccc2F)C1 (stereo unspecified) | -141% |
| COCCn1ccnc1C1CCN(C(=O)CSc2nnc(C)o2)CC1 | -11.5% |
| Cc1[nH]c(=O)sc1S(=O)(=O)N1CCCC1C(=O)NCc1ccsc1 (stereo unspecified) | 2.78% |
| O=C(CSc1nnc(N2CCCC2)s1)NC(=O)Nc1ccccc1 | 3.59% |
| CC(C)N(C)Cc1cncc2c1CCN(C(=O)c1cccc(C#N)c1)C2 | 4.01% |
| O=C(NC1CC(=O)N(C2CC2)C1)c1cccs1 (stereo unspecified) | 17.5% |
| O=C(NCCC(O)c1ccccc1)c1ccco1 (stereo unspecified) | -0.749% |
| COc1ccc(CN2CCN(CC3CC3)[C@@H]3CS(=O)(=O)C[C@@H]32)cc1C | -1.95% |
| CN1CCc2c(NC(=O)NCc3ccccc3Cl)cccc21 | 3.65% |
| Cc1nsc(NC(=O)N2CCN(Cc3ccccc3F)C(=O)C2)n1 | -4.25% |

| Structure (SMILES) | cytotoxicity at 10 µM |
| --- | --- |
| CC(C)NC(=O)CNC(=O)OC(C)(C)C | 9.39% |
| CC(C)c1ncc(CN2C[C@@H](CN3CCC(O)CC3)[C@@H](CO)C2)cn1 | -7.79% |
| CCNc1cc2c(nn1)CCN(C(=O)c1ccc(CNC(C)=O)o1)C2 | -10.8% |
| Cc1cc(-c2nn(C)c(Cl)c2CN2CC[C@@](O)(C3CCC3)[C@H](C)C2)no1 | -7.23% |
| CCOc1cc(C(=O)N2CCCC(c3noc(C(C)C)n3)C2)ccn1 (stereo unspecified) | -6.73% |
| O=C(C1CCC1)N1CCC(C2CCN(Cc3ccc(Cl)cc3)C2)CC1 (stereo unspecified) | -10.5% |
| CC1CCCCN1CCNC(=O)c1scnc1Cl (stereo unspecified) | -6.27% |
| CC(C)c1noc(CNc2ccc(OC(F)F)cc2OC(F)F)n1 | 23.6% |
| CCC(NC(=O)c1cc(CC(C)C)nn1C)c1cccc(C)n1 (stereo unspecified) | -116% |
| Cc1cc(C)c2[nH]c(CN3CCCC(N4CCOCC4)C3)cc(=O)c2c1 (stereo unspecified) | -1.78% |
| Cc1cc(C)cc(C(C(=O)O)N(C)CCCN2CCOCC2)c1 (stereo unspecified) | 6.03% |
| CC(=O)N1CCC(c2ccnc(Nc3cc(C(F)(F)F)ccn3)n2)C1 (stereo unspecified) | 11% |
| CNC(=O)C(C)CN(C)C(=O)Nc1ccc(Cl)cc1-n1cccc1 (stereo unspecified) | 16.9% |
| CCC1=NC2(CCC(C(=O)Nc3ccc(F)cc3)CC2)C(=O)N1C (stereo unspecified) | 2.26% |
| Cc1ccc(S(=O)(=O)N2CCCCC(N3CCN(C)CC3)C2)cc1F (stereo unspecified) | 6.24% |
| CC1CN(Cc2nccn2C)CCN1c1ccc2nncn2n1 (stereo unspecified) | -8.52% |
| CC(=O)N1CCCN(Cc2csc(C)n2)c2ccccc21 | 0.00333% |
| COc1cc(NC(=O)NC(C2CC2)C2CC2)ccc1N1CCOC1=O | 4.63% |
| O=C1CCOCCN1Cc1ccc(C(F)(F)F)c(F)c1 | -7.63% |
